Data set [1] can be described thus: Half life in mouse at 10 mg/kg, po. The class given is ADME, organism-based. The following applies: in vivo. In a few lines: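 Mice, n = 3, received a single oral dose of 10 mg/kg in water with 1% hydroxypropyl methylcellulose/Tween 80 (99:1). Tail-vein blood was drawn at 30 and 60 min and tissue collected at 3 h. Compound was quantified by LC−MS and PK derived by noncompartmental analysis.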

Data set [2] deals with T1, Retinoic acid receptor RXR-alpha (Homo sapiens) (UniProt P19793).
T1 sequence (whole entry): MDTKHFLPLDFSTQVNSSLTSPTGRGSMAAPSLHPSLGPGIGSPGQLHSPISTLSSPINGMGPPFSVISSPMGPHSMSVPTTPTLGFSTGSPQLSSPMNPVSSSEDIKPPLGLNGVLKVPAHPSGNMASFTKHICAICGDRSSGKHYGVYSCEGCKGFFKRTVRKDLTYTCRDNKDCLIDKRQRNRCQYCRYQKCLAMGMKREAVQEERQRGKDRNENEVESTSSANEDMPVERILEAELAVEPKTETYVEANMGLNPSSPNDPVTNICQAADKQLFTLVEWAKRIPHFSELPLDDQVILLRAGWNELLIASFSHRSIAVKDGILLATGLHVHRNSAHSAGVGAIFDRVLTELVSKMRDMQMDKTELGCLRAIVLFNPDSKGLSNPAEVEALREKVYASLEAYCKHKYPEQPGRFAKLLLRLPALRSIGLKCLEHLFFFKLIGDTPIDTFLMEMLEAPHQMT
The data set can be described thus: Agonist activity against human RXRalpha in human HEK293T cells co-expressing pFR/pRL-Luc assessed as receptor activation at 10 uM incubated for 14 to 16 hrs by hybrid reporter gene assay relative to bexarotene. The class given is cell-based. Conditions: filed as agonist, time 14-16 hrs. An outline of the steps:
(§1)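 Gal4 hybrid reporter assay in HEK293T cells, seeded 24 h before transfection (Lipofectamine LTX, Opti-MEM) with pFR-Luc, pRL-SV40 and pFA-CMV plasmid carrying the hinge region and LBD of the human receptor. After 5 h, compound added in 0.1% DMSO, with 0.1% DMSO alone as untreated control. Dual-Glo luciferase read after 14−16 h; firefly/renilla normalized; duplicates, ≥2 independent experiments.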

Data set [3] concerns the target T2, Retinoic acid receptor RXR-alpha (Homo sapiens, UniProt P19793).
T2 sequence (P19793 whole entry): T1 sequence (whole entry)
The data set can be described thus: Agonist activity at human RXRalpha transfected in human HEK293T cells co-expressing pFR/pRL-Luc incubated for 14 to 16 hrs by hybrid reporter gene assay. Format: cell-based. On the technique in general: Reporter assays use an easily measured gene product as a stand-in for the process of interest.

The target in data set [4] is T3, Peroxisome proliferator-activated receptor delta (Homo sapiens) (UniProt Q03181).
T3 sequence (whole entry): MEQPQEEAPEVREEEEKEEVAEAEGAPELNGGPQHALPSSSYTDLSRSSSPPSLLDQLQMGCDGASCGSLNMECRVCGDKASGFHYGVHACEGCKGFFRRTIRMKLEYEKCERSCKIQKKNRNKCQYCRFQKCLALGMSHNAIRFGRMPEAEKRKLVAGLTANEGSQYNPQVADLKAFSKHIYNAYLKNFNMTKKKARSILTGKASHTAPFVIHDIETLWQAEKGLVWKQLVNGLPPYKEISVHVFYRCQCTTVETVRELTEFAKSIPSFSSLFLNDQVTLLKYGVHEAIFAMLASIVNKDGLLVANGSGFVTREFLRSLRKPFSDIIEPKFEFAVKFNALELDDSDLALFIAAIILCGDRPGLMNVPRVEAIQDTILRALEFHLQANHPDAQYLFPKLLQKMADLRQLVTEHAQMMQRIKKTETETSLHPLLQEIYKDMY
The data set can be described thus: Agonist activity against human PPARdelta in human HEK293T cells co-expressing pFR/pRL-Luc assessed as receptor activation at 10 uM incubated for 14 to 16 hrs by hybrid reporter gene assay relative to bexarotene. The class given is cell-based. Conditions: filed as agonist, time 14-16 hrs. An outline of the steps: as §1

Data set [5] addresses T4, Retinoic acid receptor RXR-gamma (Homo sapiens, UniProt P48443).
T4 sequence (P48443 whole entry): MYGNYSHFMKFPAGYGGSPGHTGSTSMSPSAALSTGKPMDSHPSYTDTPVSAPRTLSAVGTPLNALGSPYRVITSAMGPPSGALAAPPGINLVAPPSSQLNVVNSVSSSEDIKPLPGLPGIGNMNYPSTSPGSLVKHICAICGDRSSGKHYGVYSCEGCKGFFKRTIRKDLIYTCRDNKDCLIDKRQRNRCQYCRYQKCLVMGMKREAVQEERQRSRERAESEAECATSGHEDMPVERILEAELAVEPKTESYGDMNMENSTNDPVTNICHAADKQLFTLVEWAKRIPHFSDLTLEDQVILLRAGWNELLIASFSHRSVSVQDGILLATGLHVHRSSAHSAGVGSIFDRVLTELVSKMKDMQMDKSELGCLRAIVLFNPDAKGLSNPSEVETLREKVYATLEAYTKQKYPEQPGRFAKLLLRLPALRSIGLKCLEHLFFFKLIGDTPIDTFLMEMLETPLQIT
The data set can be described thus: Agonist activity at human RXRgamma transfected in human HEK293T cells co-expressing pFR/pRL-Luc incubated for 14 to 16 hrs by hybrid reporter gene assay. The class given is cell-based.

Data set [6] has as its target T5, Nuclear receptor subfamily 1 group I member 3 (Homo sapiens, UniProt Q14994).
T5 sequence (Q14994 whole entry): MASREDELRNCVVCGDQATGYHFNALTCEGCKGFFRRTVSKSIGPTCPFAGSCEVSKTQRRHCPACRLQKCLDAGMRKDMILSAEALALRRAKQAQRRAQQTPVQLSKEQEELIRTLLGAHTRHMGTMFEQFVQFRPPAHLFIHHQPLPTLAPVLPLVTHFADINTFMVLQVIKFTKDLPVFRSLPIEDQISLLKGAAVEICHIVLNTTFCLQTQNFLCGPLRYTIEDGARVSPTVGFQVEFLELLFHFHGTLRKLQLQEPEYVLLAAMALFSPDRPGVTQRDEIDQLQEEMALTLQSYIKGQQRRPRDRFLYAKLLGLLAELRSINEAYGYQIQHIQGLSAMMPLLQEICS
The data set can be described thus: Agonist activity against human CAR in human HEK293T cells co-expressing pFR/pRL-Luc assessed as receptor activation at 10 uM incubated for 14 to 16 hrs by hybrid reporter gene assay relative to bexarotene. Format: cell-based. The following applies: time 14-16 hrs. In a few lines: as §1

These results are taken from ChEMBL document CHEMBL4834419 (J Med Chem, 2021).

A value given as a limit tells only on which side of the number the result lay.

A word on the half-life: it is the time needed for the level to fall by half in the phase considered. Low readings indicate fast loss, high ones slow loss. A word on the EC50: it is the concentration needed to bring the measured effect to its halfway point. A high value points to a less potent agent.

In the case of `O=C(O)CCCc1cc(-c2cc(Cl)cc(Cl)c2)n(-c2ccccc2)n1`, the half-life in data set [1] is > 3 h. The Activity in data set [2] was determined as 21%; in data set [4] it was 1%; in data set [6] it was 5%. Also, the EC50 in data set [3] is 250 nM; in data set [5] it was 1600 nM.
